17 molecules from ChEMBL document CHEMBL1154609, “Synthesis and antibacterial activity of isothiazolyl oxazolidinones and analogous 3(2H)-isothiazolones” (Eur J Med Chem, 2010) can be followed below.

In one assay the test system is Salmonella typhimurium. Briefly: Antibacterial activity against Salmonella Typhimurium ATCC 1639 after 18 hrs by agar dilution method. The class given is functional, Salmonella enterica subsp. enterica serovar Typhimurium. The settings on record: Salmonella enterica, ATCC 1639, 18 h. In a few lines: (§1)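 Agar dilution on Mueller Hinton agar; inoculum about 10^6 CFU/mL applied to plates with twofold serial dilutions of compound in distilled water, 0.01 to 100 μg/mL; 37 °C, 18 h. DMSO-supplemented medium at matching dilution run as solvent control. MIC = lowest concentration giving no visible growth on the plate.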
For orientation: Agar dilution tests growth on a series of plates holding different concentrations.

The test system of assay [1] is Staphylococcus aureus. Nature of the assay: Antibacterial activity against Staphylococcus aureus ATCC 29737 after 18 hrs by agar dilution method. The class given is functional. The settings on record: ATCC 29737, 18 h. An outline of the steps:
as §1

Another assay relates to Pseudomonas aeruginosa. Briefly: Antibacterial activity against Pseudomonas aeruginosa ATCC 9027 after 18 hrs by agar dilution method. The settings on record: ATCC 9027, 18 h.
The test system of another assay is Escherichia coli. Nature of the assay: Antibacterial activity against Escherichia coli ATCC 8739 after 18 hrs by agar dilution method. The class given is functional. The settings on record: ATCC 8739, 18 h. In a few lines: as §1
For assay [2], the system named is Staphylococcus epidermidis. Nature of the assay: Antibacterial activity against Staphylococcus epidermidis ATCC 12229 after 18 hrs by agar dilution method. The settings on record: ATCC 12229, 18 h. The class given is functional. An outline of the steps:
as §1

Assay [3] can be described thus: Cytotoxicity against mouse NIH/3T3 cells after 24 hrs by MTT assay. The settings on record: NIH3T3, 24 h. The assay is classed as cell-based. In a few lines: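 NIH/3T3 normal mouse fibroblasts exposed to compounds for 24 h; viability read by MTT colorimetric assay.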
(Formazan colour is commonly taken as a measure of viable cells.)

Assay [4] deals with Staphylococcus aureus. Briefly: Antibacterial activity against methicillin-resistant Staphylococcus aureus isolate 2 after 18 hrs by agar dilution method. The assay is classed as functional. The settings on record: isolate 2, 18 h. An outline of the steps: (§2)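 Agar dilution on Mueller Hinton agar. Inoculum about 10^6 CFU/mL applied to plates holding two-fold serial dilutions of compound in distilled water, 0.01 to 100 μg/mL. Incubated 37 °C for 18 h. DMSO solvent control included. MIC taken as the lowest concentration giving no visible growth on the plate.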

The test system of assay [5] is Staphylococcus aureus. Nature of the assay: Antibacterial activity against methicillin-resistant Staphylococcus aureus isolate 1 after 18 hrs by agar dilution method. The assay is classed as functional. The settings on record: isolate 1, 18 h. An outline of the steps:
as §2

Values after ≈ are worked out from the molar mass of the structure shown.

Broadly, the MIC is the lowest concentration found to suppress growth. A higher MIC goes with a less susceptible organism. `O=C1OC(Cn2sccc2=O)CN1c1ccc(N2CCOCC2)c(F)c1` (centres undefined): the MIC in the assay with Salmonella typhimurium was 12.5 µg/mL (≈ 32.9 µM); in the assay with Staphylococcus aureus [1] it was 6 µg/mL (≈ 15.8 µM); against Pseudomonas aeruginosa, 12.5 µg/mL (≈ 32.9 µM); in the assay on Escherichia coli it was 25 µg/mL (≈ 65.9 µM); in assay [2], 12.5 µg/mL (≈ 32.9 µM).
Take `O=c1cc(Cl)sn1-c1ccc(F)cc1`: the minimal inhibitory concentration (MIC) against Salmonella typhimurium stood at 6 µg/mL (≈ 26.1 µM); in the assay with Staphylococcus aureus [1], 3 µg/mL (≈ 13.1 µM); against Pseudomonas aeruginosa, 12.5 µg/mL (≈ 54.4 µM); in the assay with Escherichia coli it was 6 µg/mL (≈ 26.1 µM); in assay [2], 3 µg/mL (≈ 13.1 µM).
For orientation: IC50 means the point on the concentration scale where inhibition reaches its midpoint. The low end stands for greater potency in that assay, the high end for weaker potency in that assay. As to `O=C1OC(Cn2sccc2=O)CN1c1ccccc1` (centres undefined), in assay [3], the concentration for half-maximal inhibition (IC50) was determined as 162 µg/mL (≈ 586 µM). For the same molecule, the MIC in the assay on Staphylococcus aureus [4] came to 10 µg/mL (≈ 36.2 µM); against Salmonella typhimurium it was 0.01 µg/mL (≈ 0.0362 µM); against Staphylococcus aureus [5], 6 µg/mL (≈ 21.7 µM); in the assay with Staphylococcus aureus [1], 0.75 µg/mL (≈ 2.71 µM); with Pseudomonas aeruginosa, 0.01 µg/mL (≈ 0.0362 µM); with Escherichia coli it was 0.01 µg/mL (≈ 0.0362 µM). Moreover, the MIC in assay [2] was determined as 0.75 µg/mL (≈ 2.71 µM).
As for `CC(=O)c1ccc(-n2sccc2=O)cc1`, the MIC (in the assay on Salmonella typhimurium; against Staphylococcus aureus [1]; with Pseudomonas aeruginosa; against Escherichia coli; in assay [2]) was 12.5 µg/mL (≈ 57 µM) each time.
In assay [3], `O=C1OC(Cn2sccc2=O)CN1c1ccc(F)cc1` (centres undefined) returned a 50% inhibitory concentration (IC50) of 174 µg/mL (≈ 591 µM). In addition, the MIC in the assay with Staphylococcus aureus [4] was found to be 12.5 µg/mL (≈ 42.5 µM); with Salmonella typhimurium, 0.75 µg/mL (≈ 2.55 µM); against Staphylococcus aureus [5], 10 µg/mL (≈ 34 µM); against Staphylococcus aureus [1] it was 0.75 µg/mL (≈ 2.55 µM); with Pseudomonas aeruginosa, 0.75 µg/mL (≈ 2.55 µM); against Escherichia coli, 0.75 µg/mL (≈ 2.55 µM). In assay [2], this molecule displayed an MIC of 1.5 µg/mL (≈ 5.1 µM).
As to `COc1ccc(-n2sc(Cl)cc2=O)cc1`, the MIC against Salmonella typhimurium worked out at 1.5 µg/mL (≈ 6.21 µM); in the assay on Staphylococcus aureus [1], 1.5 µg/mL (≈ 6.21 µM); against Pseudomonas aeruginosa, 0.01 µg/mL (≈ 0.0414 µM); in the assay on Escherichia coli, 1.5 µg/mL (≈ 6.21 µM); in assay [2] it was 0.25 µg/mL (≈ 1.03 µM).
For the molecule `O=c1ccsn1-c1ccc(C(F)(F)F)cc1`, the MIC came out at 25 µg/mL (≈ 102 µM) with Salmonella typhimurium; 25 µg/mL (≈ 102 µM) against Staphylococcus aureus [1]; 25 µg/mL (≈ 102 µM) with Pseudomonas aeruginosa; 25 µg/mL (≈ 102 µM) against Escherichia coli; 0.25 µg/mL (≈ 1.02 µM) in assay [2].
`COc1ccc(N2CC(Cn3sccc3=O)OC2=O)cc1` (centres undefined): the MIC against Salmonella typhimurium was determined as 100 µg/mL (≈ 326 µM); against Staphylococcus aureus [1] it was 50 µg/mL (≈ 163 µM); against Pseudomonas aeruginosa, 100 µg/mL (≈ 326 µM); in the assay on Escherichia coli, 100 µg/mL (≈ 326 µM); in assay [2], 50 µg/mL (≈ 163 µM).
`O=C1OC(Cn2sccc2=O)CN1c1ccc(Cl)cc1` (centres undefined) gave an IC50 in assay [3] of 194 µg/mL (≈ 624 µM). Also, the minimal inhibitory concentration (MIC) turned out to be 12.5 µg/mL (≈ 40.2 µM) in the assay with Staphylococcus aureus [4]; 12.5 µg/mL (≈ 40.2 µM) against Salmonella typhimurium; 12.5 µg/mL (≈ 40.2 µM) with Staphylococcus aureus [5]; 1.5 µg/mL (≈ 4.83 µM) against Staphylococcus aureus [1]; 25 µg/mL (≈ 80.4 µM) with Pseudomonas aeruginosa; 12.5 µg/mL (≈ 40.2 µM) with Escherichia coli. In assay [2], this molecule returned an MIC of 1.5 µg/mL (≈ 4.83 µM).
In the case of `COc1ccc(-n2sccc2=O)cc1`, the MIC came to 12.5 µg/mL (≈ 60.3 µM) against Salmonella typhimurium; 10 µg/mL (≈ 48.2 µM) against Staphylococcus aureus [1]; 25 µg/mL (≈ 121 µM) in the assay on Pseudomonas aeruginosa; 25 µg/mL (≈ 121 µM) against Escherichia coli; 3 µg/mL (≈ 14.5 µM) in assay [2].
As for `CC(=O)c1ccc(-n2sc(Cl)cc2=O)cc1`, the minimum inhibitory concentration (MIC) against Salmonella typhimurium turned out to be 25 µg/mL (≈ 98.5 µM); against Staphylococcus aureus [1], 12.5 µg/mL (≈ 49.3 µM); in the assay with Pseudomonas aeruginosa it was 12.5 µg/mL (≈ 49.3 µM); against Escherichia coli, 12.5 µg/mL (≈ 49.3 µM); in assay [2], 12.5 µg/mL (≈ 49.3 µM).
Turning to `Cc1ccc(-n2sc(Cl)cc2=O)cc1`, the minimal inhibitory concentration (MIC) in the assay with Salmonella typhimurium amounted to 5 µg/mL (≈ 22.2 µM); in the assay with Staphylococcus aureus [1], 5 µg/mL (≈ 22.2 µM); in the assay on Pseudomonas aeruginosa, 0.01 µg/mL (≈ 0.0443 µM); in the assay on Escherichia coli it was 5 µg/mL (≈ 22.2 µM); in assay [2], 0.5 µg/mL (≈ 2.22 µM).
In the case of `Cc1ccc(N2CC(Cn3sccc3=O)OC2=O)cc1` (centres undefined), the minimal inhibitory concentration (MIC) (against Salmonella typhimurium; in the assay with Staphylococcus aureus [1]; with Pseudomonas aeruginosa; in the assay with Escherichia coli; in assay [2]) was 25 µg/mL (≈ 86.1 µM) each time.
On to `O=c1ccsn1-c1cccc(Cl)c1`, for which the MIC with Salmonella typhimurium was found to be 25 µg/mL (≈ 118 µM); against Staphylococcus aureus [1] it was 10 µg/mL (≈ 47.2 µM); against Pseudomonas aeruginosa, 25 µg/mL (≈ 118 µM); in the assay with Escherichia coli, 25 µg/mL (≈ 118 µM); in assay [2] it was 12.5 µg/mL (≈ 59.1 µM).
Take `O=c1ccsn1Cc1ccccc1`: the minimum inhibitory concentration (MIC) against Salmonella typhimurium came out at 12.5 µg/mL (≈ 65.4 µM); against Staphylococcus aureus [1], 12.5 µg/mL (≈ 65.4 µM); in the assay with Pseudomonas aeruginosa it was 12.5 µg/mL (≈ 65.4 µM); with Escherichia coli it was 12.5 µg/mL (≈ 65.4 µM); in assay [2], 6 µg/mL (≈ 31.4 µM).
As for `O=c1cc(Cl)sn1Cc1ccccc1`, the minimal inhibitory concentration (MIC) with Salmonella typhimurium worked out at 12.5 µg/mL (≈ 55.4 µM); against Staphylococcus aureus [1] it was 0.5 µg/mL (≈ 2.22 µM); in the assay on Pseudomonas aeruginosa it was 25 µg/mL (≈ 111 µM); against Escherichia coli it was 0.5 µg/mL (≈ 2.22 µM); in assay [2], 0.5 µg/mL (≈ 2.22 µM).
Take `O=c1cc(Cl)sn1-c1cccc(Cl)c1`: the MIC was found to be 12.5 µg/mL (≈ 50.8 µM) against Salmonella typhimurium; 6 µg/mL (≈ 24.4 µM) in the assay on Staphylococcus aureus [1]; 12.5 µg/mL (≈ 50.8 µM) in the assay on Pseudomonas aeruginosa; 12.5 µg/mL (≈ 50.8 µM) in the assay on Escherichia coli; 10 µg/mL (≈ 40.6 µM) in assay [2].
